V1R ag counter = counter-screen for oxytocin receptor agonists: human V1a receptor agonists; CHO-V1R cells, Fluo-8 calcium fluorescence, agonist mode; 0% DMSO, 100% 3 nM vasopressin; activation, % at 3 µM; AID 2797; hit rate 0.25% among 320,000;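 active = activation above the mean activation of all tested compounds plus 3 SD, per screening run, cut at about 20% in these data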;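 note: signal is peak over basal fluorescence ratio across a 100 second FLIPR read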
TAAR1 antagonist = antagonists of human TAAR1; hit rate 1.5% among 360,000; Q96RJ0; CHO RD-HGA16 TAAR1, Fluo-8 calcium fluorescence, antagonist; inhibition, % at 3 µM;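 active = inhibition above a per-plate cutoff, the mean inhibition of test compounds on that plate plus 3 SD, cut at about 49% in these data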
Target sequence (Q96RJ0 whole entry, looked up): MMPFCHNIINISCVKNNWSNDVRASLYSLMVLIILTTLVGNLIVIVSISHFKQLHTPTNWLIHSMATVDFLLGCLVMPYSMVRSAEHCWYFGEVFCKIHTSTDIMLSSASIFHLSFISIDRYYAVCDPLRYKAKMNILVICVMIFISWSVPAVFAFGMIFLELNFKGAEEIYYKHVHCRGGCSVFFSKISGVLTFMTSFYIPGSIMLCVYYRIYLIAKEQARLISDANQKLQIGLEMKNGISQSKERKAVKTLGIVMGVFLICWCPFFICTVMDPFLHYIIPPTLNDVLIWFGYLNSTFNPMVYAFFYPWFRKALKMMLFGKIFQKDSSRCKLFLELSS
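Assay system: RD-HGA16 CHO cells with stable hTAAR1 and Gα16 / Reagent: EC80 β-phenethylamine stimulus / Doses: 3 µM, single point / Timing: dye loading 75 min at 37 °C, then 30 min room temperature / Measured by: Fluo-8 intracellular calcium dye fluorescence, real-time kinetic reads / Controls: vehicle wells and EC80 agonist wells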
OXTR ag = agonists of human oxytocin receptor. P30559. CHO-OTR cells, Fluo-8 calcium fluorescence; normalized: DMSO 0%, oxytocin 100%. activation, % at 3 µM. hit rate 0.32% among 320,000. AID 2435;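 active = activation above the mean of all tested compounds plus 3 SD, cutoff set per screening run, cut at about 20% in these data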;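 note: peak over basal fluorescence ratio from a 100 s FLIPR kinetic read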
Target sequence (P30559 whole entry, looked up): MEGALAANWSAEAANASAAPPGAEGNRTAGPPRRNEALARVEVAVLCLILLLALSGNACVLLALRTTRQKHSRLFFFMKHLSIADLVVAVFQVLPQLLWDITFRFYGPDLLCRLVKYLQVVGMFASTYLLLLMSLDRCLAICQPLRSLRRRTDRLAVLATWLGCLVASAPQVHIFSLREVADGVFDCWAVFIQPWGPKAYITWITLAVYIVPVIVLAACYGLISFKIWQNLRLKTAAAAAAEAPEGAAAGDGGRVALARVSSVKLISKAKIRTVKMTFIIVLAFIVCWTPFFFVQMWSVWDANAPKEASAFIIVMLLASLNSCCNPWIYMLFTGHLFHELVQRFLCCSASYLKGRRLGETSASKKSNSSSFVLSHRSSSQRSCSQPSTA
OXTR potentiator = human OXTR potentiation; CHO-OTR cells, Fluo-8 calcium fluorescence, potentiator mode; 0% = oxytocin EC15, 100% = EC100; activation, % at 3 µM; hit rate 0.061% among 320,000; AID 2445;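 active = activation above that plate's cutoff, the mean activation of tested compounds plus 3 SD, cut at about 6.6% in these data, passing the limit was not always enough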
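test system = CHO-OTR cells, human receptor | compound = single-point 3.0 µM | schedule = 6 min compound pre-incubation at room temperature, 100 s kinetic read | signal = Fluo-8 no-wash calcium dye fluorescence, excitation 470-495 nm, emission 515-575 nm | repeats = single well per compound, singlicate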
TAAR1 ag = human TAAR1 agonism; Q96RJ0; CHO RD-HGA16 TAAR1, Fluo-8 calcium fluorescence; vehicle wells 0%, saturating PEA agonist 100%; activation, % at 3 µM; hit rate 0.99% among 360,000;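 active = activation above the mean activation of all test compounds in the run plus 3 SD, cut at about 38% in these data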
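Signal – calcium-sensitive Fluo-8 signal, excitation 470-495, emission 515-575 nm · System – RD-HGA16 (CHO) cells co-expressing Gα16 and hTAAR1 · Incubation – 17-24 h seeding, 75 min 37 °C dye, 30 min RT · Compound dosing – 3 µM single concentration · Repeats – no replicates (n 1)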
TAAR1 nonsel count = counter-screen for TAAR1 antagonists: nonselective antagonists; shares compounds with TAAR1 antagonist; counterscreen cell line, calcium fluorescence, antagonist mode; inhibition, % at 3 µM; hit rate 77% among 2,400; in the data active = inhibition above about 22%;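 note: CHO-Ga16 host cells stimulated with ATP at an EC80 level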
TAAR1 antag conf = human TAAR1 antagonism, confirmed; inhibition, % at 3 µM; hit rate 40% among 2,400; shares compounds with TAAR1 antagonist; AID 651785; TAAR1-expressing cells, fluorescence antagonist read-out; in the data active = inhibition above about 49%;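 note: CHO-Ga16 host cells challenged with agonist PEA near its EC80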
Ga16 ag counter = counter-screen for TAAR1 antagonists: nonselective Ga16 agonists; shares compounds with TAAR1 antagonist; Ga16-expressing cells, calcium fluorescence, agonist counterscreen; activation, % at 3 µM; hit rate 18% among 2,400; AID 651953; in the data active = activation above about 12%
TAAR1 ag counter = counter-screen for human TAAR1 antagonists: TAAR1 agonists; hit rate 2% among 2,400; activation, % at 3 µM; hTAAR1 cell line, fluorescence activation, agonist mode; shares compounds with TAAR1 antagonist; in the data active = activation above about 37%;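 note: CHO cells stably expressing TAAR1 with calcium dye readout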
Numbers stand for hits; - = inactive; . = no result given. An excerpt weighted towards active compounds, which were near 2.3% of everything screened.

SMILES | V1R ag counter | TAAR1 antagonist | OXTR ag | OXTR potentiator | TAAR1 ag | TAAR1 nonsel count | TAAR1 antag conf | Ga16 ag counter | TAAR1 ag counter
Nc1nonc1-n1nnc(C(=O)N/N=C/c2ccc(O)cc2)c1CN1CCCCCC1 | - | - | - | - | - | . | . | . | .
O=C(CN1CCN(S(=O)(=O)c2ccc(F)c(F)c2)CC1)Nc1ccccc1C(=O)NC1CC1 | - | 49 | - | - | - | 22 | - | - | -
COc1cccc(/C=N/Nc2nnc3c(n2)[nH]c2ccccc23)c1OC | - | 60.8 | - | - | - | - | - | - | -
O=C(O)c1ccccc1C(=O)Nc1ccc(Oc2cccc(C(F)(F)F)c2)nc1 | - | - | - | - | - | . | . | . | .
O=C(CCc1nnc(-c2ccccc2)o1)NCc1c(F)cccc1F | - | - | - | - | - | . | . | . | .
O=C(c1cc(-c2cccs2)nc2ccccc12)N1CCN(CCO)CC1 | . | - | . | . | - | . | . | . | .
Cc1ccc(C)c(S(=O)(=O)N2CCN(c3nc(-c4cccnc4)nc4ccccc34)CC2)c1 | - | 61 | - | - | - | - | - | - | -
Oc1ccccc1N1CCN(C(=S)Nc2ccc(SC(F)F)cc2)CC1 | - | 82.5 | - | - | - | 41.9 | 54.6 | 13.9 | -
C=CC[C@@H](Cc1ccc(F)cc1)C(=O)OC[C@@H]1CCCN1C(=O)[C@@H](CC=C)CC(=O)N[C@H](CO)Cc1ccccc1 | - | 66 | - | - | - | 36 | - | - | -
O=C(NCc1ccc(F)cc1)c1ccc2c(c1)S(=O)(=O)c1ccccc1C2=O | - | 51.9 | - | - | - | 24.8 | - | - | -
Cc1nc2ccccc2c(=O)n1/N=C/c1cn[nH]c1-c1ccccc1 | - | 58 | - | - | - | 27 | - | - | -
COc1ccccc1NC(=O)Nc1nc(CC(=O)Nc2cc(F)ccc2F)cs1 | - | 59.7 | - | - | - | 33.8 | 56.4 | - | -
COc1cccc(CNC(=O)[C@H]2CCCN2C(=O)[C@H]2CCCN2C(=O)c2ccc(OC(F)(F)F)cc2)c1 | . | - | . | . | - | . | . | . | .
COc1ccc(N2C(=O)C3CCCN3C2c2ccc(C)o2)cc1 (centres undefined) | - | - | - | - | - | . | . | . | .
O=C(C[C@H]1C/C=C\CC[C@H](Cc2ccc(F)cc2)C(=O)O[C@@H](c2ccccc2)CNC1=O)N[C@@H](CO)Cc1ccccc1 | - | 59.2 | - | - | - | 34.8 | 48.7 | - | -
COc1cc(-c2cc(C(=O)Nc3ccc(C)c(S(=O)(=O)N4CCOCC4)c3)c3ccccc3n2)cc(OC)c1OC | - | 74 | - | - | - | 40 | 55 | - | -
CCOC(=O)N1CCN(C(=O)CSc2nc3c([nH]c4ccccc43)c(=O)n2CCOC)CC1 | - | 55.4 | - | - | - | 28.2 | - | - | -
O=C(Nc1ccc(F)c(Cl)c1)NC1CC1 | - | 104.8 | - | - | - | - | - | - | -
CC(C)(C)C(=O)Nc1ccccc1C(=O)Nc1cccnc1 | - | - | - | - | - | . | . | . | .
COc1cccc(C2C(C(=O)OC(C)C)=C(C)N=c3s/c(=C\c4ccc(C(=O)O)cc4)c(=O)n32)c1 (centres undefined) | - | 60 | - | - | - | 34 | 53 | 17 | -
CC(=O)Nc1ccc(S(=O)(=O)N(C)CC(=O)OCC(=O)c2cc(C)n(-c3ccc4c(c3)OCO4)c2C)cc1 | - | 56 | - | - | - | 23 | - | - | -
Cc1ccc(C)c(OCCC(=O)OCC(=O)Nc2ccc(C)c(S(=O)(=O)N3CCCCC3)c2)c1 | - | 53 | - | - | - | 39 | - | - | -
Cc1ccccc1NC(=O)C1CCCN(S(=O)(=O)c2cccc3cccnc23)C1 (centres undefined) | - | 54 | - | - | - | - | - | - | -
O=C(Nc1ccc(O)cc1)/C(=C\c1ccncc1)NC(=O)c1ccccc1 | - | - | - | - | - | . | . | . | .
CC(=O)C1=CCC(c2ccc(C)cc2)N(S(=O)(=O)c2ccc(Cl)cc2)C1 (centres undefined) | . | - | . | . | - | . | . | . | .
SMILES | V1R ag counter | TAAR1 antagonist | OXTR ag | OXTR potentiator | TAAR1 ag | TAAR1 nonsel count | TAAR1 antag conf | Ga16 ag counter | TAAR1 ag counter
NC(=O)c1nsc(C(=O)N(c2cccc(O)c2)C(C(=O)NC2CCCC2)c2ccc(Cl)cc2)c1N (centres undefined) | - | 66 | - | - | - | 25 | 53 | - | -
COC(=O)[C@]12C[C@H](CC(=O)NCC34CC5CC(CC(C5)C3)C4)C(=O)N(Cc3ccccc3)C1=C[C@H](C(C)C)O[C@@H]2C1CC1 | . | - | . | . | - | . | . | . | .
Cc1ccc(C)c(N2CCN(S(=O)(=O)c3cc4c(cc3Cl)NC(=O)CO4)CC2)c1 | - | - | - | - | - | . | . | . | .
CC1(C)CC(C(CCN(Cc2ccccc2)C(=O)c2ccco2)c2ccc(F)cc2)CCO1 (centres undefined) | - | 73 | - | - | - | 41 | 54 | - | -
O=c1c2ccccc2nc(COc2ccccc2)n1/N=C/c1ccc(O)c(O)c1 | - | 68 | - | - | - | - | - | - | -
C=CCNc1nc(-c2ccc(O)c(C(N)=O)c2)cs1 | - | - | - | - | - | . | . | . | .
COc1cc(C=O)ccc1OCC(=O)Nc1cccc(S(=O)(=O)N(C)c2ccccc2)c1 | - | 62.6 | - | - | - | 34.9 | 53.9 | - | -
CCOC(=O)[C@@H]1CSCCS(=O)(=O)N1C(=O)[C@H](C)NC(=O)OC(C)(C)C | . | - | . | . | - | . | . | . | .
CCCOc1ccc(N2C(=O)CC(NCc3ccc(S(N)(=O)=O)cc3)C2=O)cc1 (centres undefined) | - | - | - | - | - | . | . | . | .
C[C@H](CO)N1C[C@H](C)[C@H](CN(C)C(=O)c2ccccn2)Oc2cc(C#Cc3ccc(F)cc3)ccc2S1(=O)=O | . | - | . | . | - | . | . | . | .
CCOc1ccccc1NC(=O)c1cc(-c2ccncc2)nc2c(Cl)cccc12 | . | 70.5 | . | . | - | - | - | - | -
COc1ccccc1N(C(=O)CCl)c1cn(C(C)=O)c2ccccc12 | - | - | - | - | - | . | . | . | .
CN(C)n1cnc2ccsc2c1=O | - | - | - | - | - | . | . | . | .
CN(C)Cc1c(C(C)(C)O)[nH]c2cc(F)ccc12 | . | - | . | . | - | . | . | . | .
O=C(NCCCCc1ccccc1)c1cccc(NC(=O)c2ccccc2)c1 | . | - | . | . | - | . | . | . | .
CCC(c1nnnn1Cc1ccco1)N1CCN(C(=O)c2ccco2)CC1 (centres undefined) | - | - | - | - | - | . | . | . | .

Source: PubChem (The Scripps Research Institute Molecular Screening Center)
